Sampled rows, rich in hits. Any-hit rate of the full collection: about 5.8%.
Cl transport mod: KCC2 cotransporter modulators, thallium flux, primary screen, cell-based, HEK293 KCC2, FluoZin-2 fluorescence, MLSMR | Solute carrier family 12 member 5 (Homo sapiens), Q9H2X9 | KCC2 cells, thallium flux FluoZin-2 fluorescence | B-score of Tl+ flux slope (higher = more flux/activation; lower = inhibition) at 10 µM | 190,000 compounds, 2.2% hits;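 active = thallium flux slope and its plate-corrected score both differing from the plate sample mean at a set confidence after two filtering rounds, in either direction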;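 also: slope of fluorescence scaled to starting intensity during 10 to 20 s after thallium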
RBBP9 inhibitor: human RBBP9 inhibitors, primary screen, biochemical, fluorescence polarization, FP-Rh probe, HTS; recombinant RBBP9; inhibition, % at 7.94 µM; 220,000 compounds, 0.2% hits; AID 1515, 2009;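 active = inhibition above the campaign mean of all tested compounds plus 3 SD, cut at about 14% in these data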
Target sequence (O75884 whole entry, looked up): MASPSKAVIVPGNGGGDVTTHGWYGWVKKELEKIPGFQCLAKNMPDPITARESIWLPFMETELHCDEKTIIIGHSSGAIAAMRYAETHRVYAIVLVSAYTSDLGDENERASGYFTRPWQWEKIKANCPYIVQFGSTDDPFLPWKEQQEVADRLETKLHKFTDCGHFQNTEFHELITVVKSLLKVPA
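Material: RBBP9 protein. Amount: RBBP9 at 2.5 µM in dispensed solution, before mixing. Schedule: 30 min then 45 min, 25 °C. Medium: Tris buffer pH 8.0, NaCl, Pluronic. Measured by: fluorescence polarization. Measure: percent inhibition from mP, scaled between DMSO and no-protein wells. Replication: one well per compound.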
14-3-3 Bad PPI: inhibitors of 14-3-3 zeta/Bad binding, primary screen, biochemical, TR-FRET, bovine 14-3-3 zeta; 220,000 compounds, 0.71% hits; inhibition, % at 21.7 µM; TR-FRET 14-3-3zeta/Dy647-pBad peptide displacement, 1 h; 14-3-3 protein zeta/delta (Bos taurus), P63103;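 active = inhibition above about 70%, limit read from the data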
WT yeast gro inh: growth inhibition of WT strain, primary screen, mitochondrial fusion inhibitor project, WT and mutant strains, chemical genetic; mitochondrial fusion phenotypic screen; inhibition, % at 10 µM; 190,000 compounds, 2.1% hits; AID 1362, 2008; in the data active = inhibition above about 58%; tested in S. cerevisiae
ROMK mod: ROMK potassium channel modulators, primary screen, cell-based, thallium flux, MLSMR library; B-score at 10 µM; Tet-inducible ROMK, thallium flux fluorescence; actives lie on both sides; 130,000 compounds, 2% hits; ATP-sensitive inward rectifier potassium channel 1 (Homo sapiens), P48048; AID 1918, 2009;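 active = signal ratio slope over the read window, or its plate-corrected B-score, at least 3 SD from the plate mean, either direction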;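 also: B-score of the F/F0 ratio slope over 7 to 12 s after thallium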
Target sequence (P48048 whole entry, looked up): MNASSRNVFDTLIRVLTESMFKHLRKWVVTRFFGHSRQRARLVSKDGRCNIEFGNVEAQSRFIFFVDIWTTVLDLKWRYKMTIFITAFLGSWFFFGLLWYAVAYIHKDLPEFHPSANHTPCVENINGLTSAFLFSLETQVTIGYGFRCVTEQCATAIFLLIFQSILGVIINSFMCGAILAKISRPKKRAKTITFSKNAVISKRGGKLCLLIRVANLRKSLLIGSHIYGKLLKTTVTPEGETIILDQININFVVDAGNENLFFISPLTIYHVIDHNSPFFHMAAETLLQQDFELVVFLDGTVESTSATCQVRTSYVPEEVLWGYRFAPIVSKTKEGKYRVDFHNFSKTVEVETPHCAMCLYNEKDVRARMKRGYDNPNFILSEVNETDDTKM
p47phox inh: p47phox/p22phox peptide binding inhibitors, primary screen, biochemical, uHTS, NADPH oxidase regulatory subunit | Neutrophil cytosol factor 1 (Homo sapiens), P14598 | fluorescence polarization, 2 h | inhibition, % at 24.7 µM | 220,000 compounds, 0.53% hits;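 active = inhibition above about 30%, limit read from the data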
ROMK hit retest: ROMK channel modulator hit retest, confirmation, cell-based, thallium flux, duplicate, resupplied hits | shares compounds with ROMK mod | fluorescence ratio; active compounds read low | normalized thallium flux (F/F0 slope) at 10 µM | 3,000 compounds, 54% hits;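 active = Flux at 10 µM at least 3 SD below or above vehicle control mean in one or both replicates; inconclusive = no clear call, values can overlap the other calls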
A number is an active result; 0 = inactive; ? = inconclusive; - = no result shown; ! = not active in a repeat.

SMILES	Cl transport mod	RBBP9 inhibitor	14-3-3 Bad PPI	WT yeast gro inh	ROMK mod	p47phox inh	ROMK hit retest
CCCN1CCC(NC(=S)Nc2ccc([N+](=O)[O-])cc2)CC1	0	0	0	0	-4.43	-	0.0563
Cc1oc(-c2cc(F)ccc2F)nc1CN(C)Cc1ccc2nccnc2c1	0	0	0	0	-	0	-
CCOC(=O)c1oc2nc3c(cc2c1N)COC(C)(C)C3	0	0	0	0	3.5	0	0
O=C(Nc1ccc(F)cc1)c1nn(-c2ccccc2)c(=O)cc1Cl	0	0	0	0	-3.3	0	0.0657
CCN(CC)CCN(Cc1cc2cc(C)ccc2[nH]c1=O)C(=O)Nc1ccccc1OC	0	0	0	0	-	0	-
Cc1cc(C)cc(-n2cc[nH]c2=S)c1	0	0	0	0	0	0	-
CCOC(=O)c1nn(-c2ccc(C)cc2)c(=O)c2c(N)scc12	0	0	0	0	-	0	0
O=C(NCc1nnc2c3ccccc3c(-c3ccccc3)nn12)c1ccc(Cl)cc1	0	0	0	0	-	0	0
Cc1csc2nc3cc(C(N)=O)ccc3c(=O)n12	0	-	0	-	-	0	0
CCN1CC=C2C(C1)C(c1ccc(Cl)s1)C(C#N)=C(N)C2(C#N)C#N (stereo not drawn)	0	0	0	0	-	0	0.0394
O=C1C2CCCN2C(c2ccccc2F)N1c1ccc(Cl)cc1 (stereo not drawn)	-	0	0	0	1.5	0	0
O=C1/C(=C/c2ccccc2)Nc2ccccc21	0	0	0	0	-	0	0.023
CN1CCC2(CC1)C1CN(C)CC=C1C(C#N)=C(N)C2(C#N)C#N (stereo not drawn)	0	0	0	0	-3.4!	0	0.057
O=C1NC(=O)/C(=C\c2ccc(Oc3cnccn3)cc2)S1	0	0	0	0	0	0	-
O=C(CNC(=S)NC(=O)c1cccc([N+](=O)[O-])c1)c1ccccc1	0	0	0	0	0	0	-
Cn1c(=O)c2[nH]c(-c3ccccc3Cl)c(O)c2n(C)c1=O	0	0	0	0	-3.9	0	0.063
COC(=O)Nc1nc2ccc(-c3n[nH]c(=O)c4ccccc34)cc2[nH]1	0	0	0	0	2.8	0	?
O=C(O)c1cccnc1Br	0	0	0	0	0	0	-
COc1ccc([N+](=O)[O-])cc1NS(=O)(=O)c1ccc(Cl)c(C(=O)Nc2sc3c(c2C#N)CCCCC3)c1	0	0	0	0	0	0	-
CC(=O)NCCC(=O)N1CCCC(C(=O)c2ccc3c4c(cccc24)CC3)C1 (stereo not drawn)	0	0	0	0	0	0	-
CCN(CC)CCn1c(=N)n(CC(O)COc2cccc(C)c2)c2ccccc21 (stereo not drawn)	0	0	0	0	0	0	-
c1ccc(-c2nc(N3CCCCCC3)c3ccccc3n2)nc1	0	0	0	0	-2.74	0	0.0592
CC1Cc2nc(SCC(=O)N3CCN(c4ccccc4)CC3)n(CCc3ccccc3)c(=O)c2S1 (stereo not drawn)	0	0	0	0	-	0	0.0641
N#CCCCCN1CCCC1	0	0	0	-	-	0	-
CN(C)CC/C=C1\c2cc(F)ccc2CSc2ccccc21	0	0	0	0	-3.21	0	0.0608
SMILES	Cl transport mod	RBBP9 inhibitor	14-3-3 Bad PPI	WT yeast gro inh	ROMK mod	p47phox inh	ROMK hit retest
CCn1cc(C(=O)NCc2ccc(C)o2)c2cc(OC)c(OC)cc2c1=O	0	0	0	0	-	0	?
CC(=O)NC(=S)Nc1ccc(N2CCOCC2)c(S(=O)(=O)Nc2cc(Cl)ccc2Cl)c1	0	0	0	0	0	0	-
N#CC1=C(SCc2ccccc2)NC(=O)CC1c1ccc(O)cc1 (stereo not drawn)	0	0	0	0	0	0	-
Cn1nc(C(=O)N2CCN(C(c3ccccc3)c3ccccc3)CC2)c2ccccc2c1=O	0	0	0	-	-	0	0.06
COc1cc(C2CC(=O)c3c([nH]c(C(=O)OCCOC(C)C)c3C)C2)cc(OC)c1OC (stereo not drawn)	0	0	0	0	-	0	0.0633
COC(=O)C1=C(N)OC2=C(C(=O)CC(C)(C)C2)C1c1cccnc1 (stereo not drawn)	0	0	0	0	4	0	0
O=C(Nc1ccc(OCC(=O)N2CCC(Cc3ccccc3)CC2)cc1)c1ccco1	0	0	0	0	-3.13	0	0.0665
O=C(OCC(=O)N1CCCc2ccccc21)c1cccc(S(=O)(=O)N2CCc3ccccc32)c1	0	0	0	0	-	0	-
CCn1c(SCC(=O)Nc2nc3ccc(OC)cc3s2)nc2c1c(=O)n(C)c(=O)n2C	0	0	0	0	-	0	?
CCc1ccc(C(=O)NC(=S)Nc2ccc(N3CCOCC3)cc2)cc1	0	0	0	0	0	0	-
CCOC(=O)CSC1=NC(=O)/C(=C\c2ccc(OC(C)=O)cc2)S1	-	0	0	0	-	0	0.04
CS(=O)(=O)c1ccc(C(=O)OCc2nnc(-c3ccc(Cl)cc3)o2)cc1[N+](=O)[O-]	-	0	0	0	0	0	-
C/C(=N\NC(=O)COc1ccccc1F)c1cc2ccccc2o1	0	0	0	0	0	0	-
CCOC(=O)C1(CCOc2ccccc2)CCN(Cc2ccc(C)o2)CC1	0	0	0	0	-4.5	0	0.067
CCCn1c(SCC(=O)Nc2ccccc2N2CCCCC2)nc2c1c(=O)n(C)c(=O)n2C	0	0	0	0	-2.64	0	0.0639
CCOc1ccc(NC(=S)N(C)C)cc1	0	0	0	-	-	0	-
CC1CCCCN1CCn1c(=S)[nH]c2ncccc2c1=O (stereo not drawn)	-	0	0	0	0	0	-
Cc1nc(-c2ccc(Br)cc2)ccc1C(=O)O	0	0	0	0	-	0	-
CCOC(=O)CC(=O)CSc1nc2ccc(OC)cc2cc1C	0	0	0	0	0	0	-
CCOC(=O)c1c(C)[nH]c(C)c1C(=O)CSc1nnc(-c2ccncc2)n1Cc1ccccc1	0	0	0	0	0	0	-
O=C(c1ccc(Cl)c([N+](=O)[O-])c1)N1CCN(Cc2ccc3c(c2)OCO3)CC1	0	0	0	0	0	0	-
COc1ccc(-n2c(C)nc3cc(C(=O)NCc4ccc5c(c4)OCO5)ccc32)cc1	0	0	0	0	4.2	0	0
CCc1ccc2[nH]c(=O)c(CN(Cc3ccccc3OC)C(=O)Nc3ccccc3OC)cc2c1	0	0	0	0	0.96	0	0
COc1ccccc1CN(Cc1nc2ccccc2c(=O)[nH]1)C(=O)Nc1ccc(C)cc1	-	0	0	-	0	0	-
Nc1nc(Nc2ccccc2)sc1C(=O)c1ccccc1	0	0	0	-	-	0	?

High-throughput results (PubChem)
